# Bioassay records (PubChem)
# The list is not random: actives were taken first. Their share in the collection is about 1.8%.
# GSTO1 counter – inhibitors of recombinant GSTO1, primary screen, counter-screen for RBBP9 inhibitor project, biochemical, fluorescence polarization. inhibition, % at 5.96 µM. Glutathione S-transferase omega-1 (Homo sapiens), P78417. activity-based probe fluorescence polarization. 300,000 compounds, 1.1% hits;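 active = inhibition above the campaign mean inhibition plus 3 SD, cut at about 35% in these data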;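 also: 0% = GSTO1-1 with DMSO and 100% = wells lacking GSTO1-1 enzyme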
# Target sequence (P78417 whole entry, looked up): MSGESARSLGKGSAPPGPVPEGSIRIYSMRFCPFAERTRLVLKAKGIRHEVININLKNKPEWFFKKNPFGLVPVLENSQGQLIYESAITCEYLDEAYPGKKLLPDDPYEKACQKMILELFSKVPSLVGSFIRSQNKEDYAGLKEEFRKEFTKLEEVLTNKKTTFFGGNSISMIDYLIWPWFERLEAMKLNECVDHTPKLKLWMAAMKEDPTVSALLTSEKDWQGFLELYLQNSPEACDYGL
# TDP2 inh – human TDP2 enzyme inhibitors, primary screen, biochemical, epi absorbance, recombinant enzyme. T5PNP hydrolysis, p-nitrophenol absorbance 415 nm. AID 720702, 2013. Tyrosyl-DNA phosphodiesterase 2 (Homo sapiens), O95551. inhibition, % at 12.8 µM. 370,000 compounds, 0.34% hits;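 active = inhibition above the mean of all tested compounds plus 3 SD, set per campaign, cut at about 25% in these data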;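 also: 0% = DMSO with enzyme and 100% = buffer with substrate but no TDP2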
# Target sequence (O95551 whole entry, looked up): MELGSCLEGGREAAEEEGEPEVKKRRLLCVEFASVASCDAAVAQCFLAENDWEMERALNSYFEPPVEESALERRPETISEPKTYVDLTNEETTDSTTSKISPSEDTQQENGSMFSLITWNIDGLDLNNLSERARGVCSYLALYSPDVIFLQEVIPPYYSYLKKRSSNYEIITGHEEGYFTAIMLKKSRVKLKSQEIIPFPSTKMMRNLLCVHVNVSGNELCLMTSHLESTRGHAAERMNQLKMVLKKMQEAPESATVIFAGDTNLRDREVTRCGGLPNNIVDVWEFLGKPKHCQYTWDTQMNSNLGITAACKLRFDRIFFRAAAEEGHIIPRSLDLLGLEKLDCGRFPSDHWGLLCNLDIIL
#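 test system = human TDP2 enzyme | input = TDP2 enzyme at 120 nM final | medium = 50 mM Tris-HCl pH 7.5 with Mg2+, KCl, DTT, BSA | also added = T5PNP substrate, 5 mM | times = 2 h at 37 °C | technique = epi absorbance | benchmarks = high control without enzyme, low control DMSO plus TDP2 | replication = each compound tested once, singlicate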
# Apaf-1 inh – inhibitors of human Apaf-1 apoptosome, primary screen, biochemical, DEVD-Rh110 fluorescence, uHTS. Apoptotic protease-activating factor 1 (Homo sapiens), O14727. reconstituted apoptosome caspase-3 activity. inhibition, % at 20 µM. 330,000 compounds, 0.71% hits; active = inhibition of at least 40% at 20 µM;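 also: plate controls were DMSO wells for no effect and DEVD-CHO caspase inhibitor wells for full effect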
#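 System: Apoptosome proteins | Medium: Hepes pH 7.5 with detergent and BSA | Also added: Cytochrome c trigger plus (Z-DEVD)2-Rh110 caspase-3 substrate | Incubation: 30 min compound preincubation, 50 min activation, room temperature | Detection: Rhodamine 110 fluorescence at Ex 480/Em 540 nm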
# CTSL1 counter – Fasciola hepatica cathepsin L1 inhibitors, primary screen, counter-screen for PFM18AAP inhibitor project, biochemical, QFRET, fluorogenic peptide substrate; recombinant F. hepatica cathepsin L1, Z-Leu-Arg-MCA fluorescence; 300,000 compounds, 0.49% hits; inhibition, % at 5.96 µM; AID 1906, 2009;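 active = inhibition above the mean of all tested compounds plus 3 SD, set per screening campaign, cut at about 17% in these data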;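 also: 0% = plate median of test compound wells and 100% = 1 µM Z-Phe-Ala-diazomethylketone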
# PAD4 FP inh – human PAD4 inhibitors, primary screen, biochemical, fluorescence polarization, 1536-well format. 330,000 compounds, 0.41% hits. inhibition, % at 6.36 µM. Protein-arginine deiminase type-4 (Homo sapiens), Q9UM07. recombinant PAD4, RCA probe fluorescence polarization;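 active = percent inhibition above a cutoff equal to the mean of all tested compounds plus 3 SD, cut at about 15% in these data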;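 also: 0% = PAD4 with RCA probe and DMSO and 100% = probe without PAD4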
# PAD4 FP conf – human PAD4 inhibitors, confirmation, biochemical, fluorescence polarization | 1,200 compounds, 28% hits | recombinant PAD4, RCA probe fluorescence polarization | inhibition, % at 6.36 µM | AID 488796, 2010 | shares compounds with PAD4 FP inh;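 active = mean inhibition across replicates above the hit cutoff set by the earlier primary screen, cut at about 15% in these data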;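 also: inhibitors block active-site labeling by the probe so polarization falls; 0% = PAD4 with probe and DMSO and 100% = probe without PAD4 enzyme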
# Apaf-1 inh conf – Apaf-1 inhibitors, single-dose retest, confirmation, biochemical, fluorescence, DEVD-Rh110, 20 µM. shares compounds with Apaf-1 inh. reconstituted apoptosome, caspase-3 DEVD-Rh110 fluorescence. inhibition, % at 20 µM. 1,800 compounds, 25% hits;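 active = mean inhibition of at least 40% at 20 µM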;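 also: plate controls were DMSO wells for no effect and DEVD-CHO caspase inhibitor control wells for full effect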
# Rh110 quench – Rh110 fluorescence interference by putative Apaf-1 inhibitors, confirmation, artefact control for Apaf-1 inhibitor project, biochemical, 20 µM. shares compounds with Apaf-1 inh. quenched caspase reaction. activation (fluorescence interference), % at 20 µM. 1,800 tested, under 10 active;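 active = signal rise of 40% or more at 20 µM, treated as a fluorescence artifact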
# Apaf1 inh interf – fluorescence interference of Apaf-1 inhibitor hits, dose response, artefact control for Apaf-1 inhibitor project; AID 588538, 2011; fluorescence interference counterscreen, Apaf-1 assay format; shares compounds with Apaf-1 inh; 460 tested, under 10 active; IC50, µM; call rule not given here
# TDP2 inh conf – human TDP2 enzyme inhibitors, retest, confirmation, biochemical, epi absorbance, recombinant enzyme | shares compounds with TDP2 inh | absorbance read-out | inhibition, % at 12.8 µM | 1,100 compounds, 22% hits; in the data active = inhibition above about 25%;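 also: 0% = vehicle with enzyme and 100% = no enzyme buffer only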
# The depositor's hits bear a star; x = no result given; ! = repeats disagree.
SMILES,GSTO1 counter,TDP2 inh,Apaf-1 inh,CTSL1 counter,PAD4 FP inh,PAD4 FP conf,Apaf-1 inh conf,Rh110 quench,TDP2 inh conf,others
N#Cc1c(N)nc(SCc2ccncc2)c(C#N)c1-c1cccs1,-70,-10,14,4,0,x,x,x,x,
CCOC(=O)C1=C(c2ccccc2)NC(N)=NC1c1ccc(OCc2ccc(C(=O)OC)cc2)cc1 (stereo not given),0,-13,61*,0,-1,x,62*,-8,x,Apaf1 inh interf=>100
CCCCN1CC[C@H](C)Oc2cc(Br)ccc2S1(=O)=O,x,-3,x,x,x,x,x,x,x,
CCNCc1ccccc1OCc1ccccc1,7,6,3,2,0,x,x,x,x,
CCc1nnc(N/N=C/c2ccc(N3CCC(C)CC3)c([N+](=O)[O-])c2)n1N,18,68*,8,-7,29*,4,x,x,12,
CCOC(=O)/C(=C\c1ccc(C)cc1)NC(=O)c1ccccc1,-1,-4,-9,-2,2,x,x,x,x,
Nn1cnnc1N/N=C/c1ccccc1C(F)(F)F,2,51*,-2,-4,39*,7,x,x,-2,
N#CC1=C(N)Oc2n[nH]c(-c3cccs3)c2C1c1ccsc1 (stereo not given),21,14,83*,1,17*,-10,26,9,x,
O=C(CCc1c[nH]c2ccccc12)NCc1ccco1,11,6,1,3,4,x,x,x,x,
Oc1ccc(NC(=S)Nc2ccccc2)cc1,8,25*!,5,-1,21*!,2,x,x,-4,
O=c1[nH]c(N2CCOCC2)cc2ccccc12,25,14,93*,56*,20*,-7,74*,2,x,Apaf1 inh interf=>100
N/C(=N\OC(=O)c1ccccc1Cl)c1ccc(Cl)cc1,-4,-8,1,-5,2,x,x,x,x,
CCC(C)n1c(NC(=O)c2ccccc2)c(C#N)c2nc3ccccc3nc21 (stereo not given),24,77*,93*,2,29*,-17,33,9,x,
CC(/C=N/N1CCN(c2ccccc2)CC1)=C\c1ccco1,1,1,-8,3,2,x,x,x,x,
COC(=O)c1cc(-c2c(C)noc2C)c(=O)n2c1CCC2,x,-4,x,x,x,x,x,x,x,
Cc1onc(-c2ccccc2Cl)c1C(=O)NCc1ccc2c(c1)cc(C)n2C,13,1,53*,-1,38*,11,19,1,x,
Cc1cc(Br)cc(C=Nc2ccc(N3CCOCC3)cc2)c1O,7,34*,5,-4,19*,1,x,x,-8,
COc1ccc(OC)c2c1C(=O)c1ccccc1C2=O,10,56*,63*,-2,41*,38*,-1,-7,7,
COc1cc(CNc2ccc(O)cc2)cc(Br)c1OCc1ccccc1F,86*,x,96*,-6,28*,8,23,14,x,
CCN1CCN(C2=C(NS(=O)(=O)c3ccc(C)cc3)C(=O)c3ccccc3C2=O)CC1,30,25*,77*,4,-13,x,35,4,13,
Cc1cc(OC(=O)c2ccccc2)n(CCC#N)n1,29,50*,43*,0,40*,1,11,-3,11,
Clc1ccc(-c2cc(-c3nnc4sc(Cc5cccs5)nn34)[nH]n2)cc1,x,-3,x,x,x,x,x,x,x,
CCOC(=O)C1=CCN(S(=O)(=O)c2ccc([N+](=O)[O-])cc2)C1c1ccc(C)cc1 (stereo not given),x,3,x,x,x,x,x,x,x,
O=C(O)c1ccc2c3c(ncnc13)-c1ccccc1C2=O,18,x,44*,5,85*,68*,23,5,x,
CC1=NN(c2ccc(C)c(C)c2)C(=O)/C1=C/c1ccc2c(c1)n(C)c(=O)n2C,37*,53*,94*,0,48*,5,13,5,31*,
SMILES,GSTO1 counter,TDP2 inh,Apaf-1 inh,CTSL1 counter,PAD4 FP inh,PAD4 FP conf,Apaf-1 inh conf,Rh110 quench,TDP2 inh conf,others
Cc1ccc(/C=N/Nc2nncn2N)cc1,16,78*,-4,-2,46*,1,x,x,2,
C#CCOCCOCCOCCNc1nc(N2CCN(C(=O)[C@H](Cc3ccc(O)cc3)n3cc([C@@H](N)C(C)CC)nn3)CC2)nc(N2CCN(C(=O)[C@H](Cc3cc4ccccc4[nH]3)n3cc([C@@H](N)CC(C)C)nn3)CC2)n1 (stereo not given in full),0,-12,47*,1,1,x,1,3,x,
Nc1[nH]c(C(=O)c2ccc(Br)cc2)c(-c2ccc(Cl)cc2)c1C(=O)NCCc1c[nH]c2ccccc12,x,2,x,x,x,x,x,x,x,
CC(C)C1OC2(C)OC(=N)C1(C#N)C(C#N)(C#N)C2c1ccccc1 (stereo not given),11,-10,0,6,19*,16*,x,x,x,
Nn1cnnc1N/N=C/c1ccc(F)cc1,18,64*,-14,-4,41*,3,x,x,-5,
COc1cc(CNCc2ccncc2)cc(Br)c1OCc1ccccc1F,6,-2,10,8,-4,x,x,x,x,
COc1cccc(N(C(=O)c2cnccn2)C(C(=O)NC2CCCCC2)c2ccc(Cl)cc2)c1 (stereo not given),-5,-3,17,2,1,x,x,x,x,
O=C(O)c1cc(-c2ccco2)nc2ccccc12,7,1,5,2,-1,x,x,x,x,
C[C@@H]1C=CCCO[C@]12C(=O)N(Cc1ccc(F)cc1)c1ccccc12,x,1,x,x,x,x,x,x,x,
CCN1Cc2nnn(Cc3ccccc3)c2-c2cc(F)ccc2S1(=O)=O,x,4,x,x,x,x,x,x,x,
CC(=O)N(/N=C1\Sc2ccccc2C1=O)c1cccc(C)c1,28,69*,86*,88*,-3,x,85*,5,53*,Apaf1 inh interf=>100
Cc1n[nH]c(C)c1S(=O)(=O)NCCc1cccc(F)c1,x,1,x,x,x,x,x,x,x,
CCOC(=O)[C@@]12CCCC=C1N(CCc1ccc(Cl)cc1)C(=O)[C@H]2CC(=O)NCc1cccs1,x,5,x,x,x,x,x,x,x,
Cc1nnc(N/N=C/c2cc([N+](=O)[O-])c(N3CCC(C)CC3)cc2N2CCC(C)CC2)n1N,32,53*,34,2,44*,3,x,x,-14,
O=c1cc(-c2ccc(Br)cc2)[nH][nH]1,24,51*,33,-1,56*,-1,x,x,10,
CC(C)CNC(=O)OCc1cn(Cc2cccc(F)c2)nn1,x,4,x,x,x,x,x,x,x,
